Measurements taken from PubChem BioAssay AID2237 (Johns Hopkins Ion Channel Center, 2010).
The campaign covered roughly 310,000 compounds. About 1,500 (0.48%) were called active. The sample holds actives, similar compounds and a random draw of the others, so the mix is not that of the screen.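 The calls were made as follows: active = B-score above 5 SD of library B-scores, and initial fluorescence ratio not above library mean plus 5 SD; inactive = the rest.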

Each compound was assayed against Short transient receptor potential channel 4 (Mus musculus) (UniProt Q9QUQ5) (assay: activators of mouse TRPC4 channel, primary screen, Fluo4 calcium, HEK293 TRPC4beta/mu-opioid cells (AID 2237;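 as to B-score: positive B-score marks a calcium rise read as TRPC4 activation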)). Conditions: Fluo4 calcium fluorescence, at 10 µM; stronger effect = higher value.
Short transient receptor potential channel 4 (Mus musculus), sequence (Q9QUQ5 whole entry, looked up): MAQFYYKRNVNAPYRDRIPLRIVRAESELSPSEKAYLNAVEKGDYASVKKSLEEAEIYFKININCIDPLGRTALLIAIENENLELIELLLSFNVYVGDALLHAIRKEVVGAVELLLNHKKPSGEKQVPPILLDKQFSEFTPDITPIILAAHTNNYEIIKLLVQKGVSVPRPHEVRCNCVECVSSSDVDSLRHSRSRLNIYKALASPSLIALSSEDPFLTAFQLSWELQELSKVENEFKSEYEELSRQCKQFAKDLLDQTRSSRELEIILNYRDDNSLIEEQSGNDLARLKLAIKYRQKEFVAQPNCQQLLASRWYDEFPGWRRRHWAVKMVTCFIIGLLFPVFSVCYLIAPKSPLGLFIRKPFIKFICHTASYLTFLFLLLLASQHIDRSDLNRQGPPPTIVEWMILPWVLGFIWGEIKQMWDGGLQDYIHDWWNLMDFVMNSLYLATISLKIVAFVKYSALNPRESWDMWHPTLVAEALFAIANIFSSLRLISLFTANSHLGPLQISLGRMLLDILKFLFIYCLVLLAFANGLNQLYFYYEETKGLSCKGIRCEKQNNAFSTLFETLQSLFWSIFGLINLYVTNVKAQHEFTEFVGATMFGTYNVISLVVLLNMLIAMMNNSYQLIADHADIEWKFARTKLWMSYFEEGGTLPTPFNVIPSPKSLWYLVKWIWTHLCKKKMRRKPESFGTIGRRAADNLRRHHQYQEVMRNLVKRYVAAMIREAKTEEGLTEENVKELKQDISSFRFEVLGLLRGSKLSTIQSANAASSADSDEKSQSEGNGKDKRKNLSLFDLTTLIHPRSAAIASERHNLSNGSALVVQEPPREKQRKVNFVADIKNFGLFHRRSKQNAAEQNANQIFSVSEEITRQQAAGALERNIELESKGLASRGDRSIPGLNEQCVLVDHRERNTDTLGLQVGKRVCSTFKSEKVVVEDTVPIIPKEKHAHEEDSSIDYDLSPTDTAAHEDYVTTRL
Outline: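 Test system: HEK293 cells stably co-expressing mouse TRPC4beta and mu-opioid receptor | Schedule: Fluo4 dye loading 45 min at room temperature, 110 s recording | Measured by: Kinetic Fluo4 calcium fluorescence, 5 s baseline at 1 Hz | Evaluation: B score of integrated ratio | Controls: Buffer (low) and maximal DAMGO (high)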

B-score, inactive:
COc1ccc(N2CCN(C(=O)CCNC(=O)c3ccc(Br)cc3)CC2)cc1, CCCc1ccc(OCC(O)CN2CCN(CCO)CC2)cc1 (configuration not stated), CCCOc1ccc(Cc2c(O)nc(N)[nH]c2=O)cc1C, CCN(CC(=O)NCc1cccs1)C(=O)c1ccc(OC)c(S(=O)(=O)N2CCOCC2)c1, COC(=O)C1(C)CC1(c1ccccc1)c1ccccc1 (configuration not stated), CCN(CC)c1ccc(NC(=O)CCc2nnc3ccc(N4CCCCC4)nn23)c(C)c1, COc1cccc(CNc2nc(C(F)(F)F)nc3ccccc23)c1, COc1ccc(Br)cc1CN(C)CC(=O)Nc1cc([N+](=O)[O-])ccc1OC, Cc1ccc(-c2nn(-c3ccccc3)cc2CN(Cc2ccccc2)C(=O)CCC(=O)O)o1, CCOc1ccc(OCc2ccc(C(=O)N(C)c3ccccc3)o2)cc1, CS(=O)(=O)N(CC(=O)Nc1ccc(Cl)c(Cl)c1)C1CCCCC1, COc1ccc(CCN(C)C(=O)C2CCCN(Cc3ccc(OC)c(OC)c3)C2)cc1OC (configuration not stated), CCC1(CC)Cc2ccccc2-c2nc(CCl)[nH]c(=O)c21, CC(=O)c1nc2ccccc2n1Cc1ccccc1, CCOc1ccccc1C1CC(c2ccccc2)Nc2nc(N)nn21 (configuration not stated), Cc1ccc(C(=O)CCC(=O)N(C)CC(=O)Nc2c(Cl)cccc2Cl)cc1, CC1(C)CC(=O)c2ccc(O)cc2O1, COc1ccc(-c2cc(=O)oc3cc(OC(C)C(=O)NCC4CCC(C(=O)O)CC4)ccc23)cc1 (configuration not stated), Cc1ccc(CC2CC(=O)N(c3cc(C)ccc3C)C2=O)cc1 (configuration not stated), CCCn1nc(C(=O)N2CCCc3ccccc32)c2ccccc2c1=O, COCCN1C(=O)N[C@@H](CCc2ccccc2)[C@H](C(C)=O)[C@H]1C, CCc1noc(C)c1C(=O)NNC(=O)c1ccc(F)cc1, CCn1cc(-c2cc(C(=O)O)on2)c(C)n1, O=C(C1=C[C@H](C2CC2)C[C@H](OCc2ccc(CO)cc2)O1)N1CCN(Cc2ccccc2)CC1, O=S(=O)(c1ccccc1)N1CCC(c2ccccc2)CC1, Cc1ccc(CNC(=O)Cc2cn(C)c3ccccc23)cc1, CCOC(=O)C1CCCCN1Cc1ccc(OC)c(OC)c1OC (configuration not stated), CC1(C)N=C(c2ccccn2)C(C)(C)N1O, COc1ccc(-n2nc(C(=O)NCC(=O)N3CCC(C(N)=O)CC3)c3ccccc3c2=O)cc1OC, Cc1nc(CNS(=O)(=O)c2cccnc2)cs1, COc1ccccc1N1CCN(c2nc(C)cc(=O)[nH]2)CC1, CC1CCCN(S(=O)(=O)c2ccc(C(=O)Nc3nnc(-c4ccncc4)o3)cc2)C1 (configuration not stated), COC(=O)CC1=NN(c2nc(C)cc(C)n2)C(=O)C1, CC12CCC(C(=O)N(NC(=O)c3ccccc3O)C1=O)C2(C)C (configuration not stated), CCNc1nc(SCCOc2ccccc2)nc(N(C)C)n1, COn1c(-c2ccc(Cl)cc2Cl)nc2ncccc21, O=C(COc1ccc(Br)cc1F)NC1CCN(Cc2ccccc2)CC1, COc1ccc(NC(=O)CN(C)C(=O)c2ccc(COc3ccccc3)o2)cc1, COC(=O)C1=C(C)N(C)C(=S)NC1c1ccccc1 (configuration not stated), CC#CC[N+](C)(C)CCCCCC, Cc1ccc(CN2CCN(Cc3ccccc3-c3ccco3)CC2CCO)o1 (configuration not stated), Cc1ccc(C23CC4CC(CC(C(=O)NCC(=O)O)(C4)C2)C3)cc1, O=C1CCN(C(=O)Nc2ccccc2)N1, Cc1ccc(OCC(=O)NNC(=S)NCc2ccccc2)cc1, CC(CN1CCCCC1)c1ccccc1 (configuration not stated), COc1cc(C(=O)N(C)Cc2cccc(OC)c2OC)ccc1OCC(=O)Nc1cccc(C(F)(F)F)c1, CN(C)CCCN(C(=O)c1ccc(S(=O)(=O)N2CCCCCC2)cc1)c1nc2cc3c(cc2s1)OCCO3, COC(=O)c1cc(S(=O)(=O)NC2CCN(Cc3ccccc3)CC2)cn1C, NC(=O)c1cc2ccccc2o/c1=N/NC(=O)c1cccc(F)c1, C#CCOc1ccc(/C=C2/C(=O)ON=C2C)cc1OCC, CC1CN(CCCOc2ccccc2-c2ccccc2)CC(C)O1 (configuration not stated), CSc1ccc(S(=O)(=O)N2CCC(C(=O)NCCc3ccccc3)CC2)cc1, CC(NC(=O)C(C)(C)C)C(c1cccs1)N1CCN(Cc2ccccc2)CC1 (configuration not stated), COc1ccc(-n2ncc3c(SCC(=O)NNC(C)=O)ncnc32)cc1, CC1(C)CC(N2CCN(C(c3ccccc3)c3ccccc3)CC2)=CC(=[N+]2CCCCC2)C1, CC1(C)C2CCC13CS(=O)(=O)NC3C2 (configuration not stated), Cc1ccc(OCC(=O)NC(C)c2ccccc2)cc1C (configuration not stated), COc1cccc(CC2(CO)CCCN(Cc3nc(-c4cccs4)oc3C)C2)c1 (configuration not stated), CCCCn1c(-c2cccc(C)c2)nc2cc3[nH]c(=O)c(C(C)C)nc3cc21, O=C(Nc1ccc2ccccc2c1)/C(=C/c1cccc(Br)c1)NC(=O)c1ccco1, COc1cccc(-c2nc(CS(=O)(=O)CC(=O)NCCc3ccc(OC)c(OC)c3)c(C)o2)c1, O=C(NCc1ccccc1Cl)c1csc2c1CCCCC2, Cc1ccc(NC(=O)c2csc3c2CCCC3)cc1, COC(=O)[C@H]1Cc2cnoc2C[C@]1(C)C(=O)O, COc1ccc(-c2nn(-c3ccccc3)cc2C(=O)Nc2nc(CC(C)=O)ns2)cc1, CC1CCN(C(=O)C2CCN(S(=O)(=O)N3CCC4(CC3)OCCO4)CC2)CC1, Cc1cccc(-c2nc3ccccc3c(=O)n2NC(=O)Cc2ccc(Cl)cc2)c1, COc1ccc(OCC(O)CNC(=O)Nc2ccc(Cl)cc2)cc1 (configuration not stated), COc1ccc(CNC(=O)c2ccc3oc(C(C)C)nc3c2)cc1, CN1CCN(C(=O)CCc2ncc(C(F)(F)F)cc2Cl)CC1, COc1ccc(Cl)cc1NC(=O)[C@@H]1CCCN1C(=O)c1cccs1, O=C(NNC(=S)NCc1ccccc1)c1ccc(OC(F)F)cc1, CCOc1ccc(C(=O)NC2CCN(S(=O)(=O)CC)CC2)cc1, COc1cc(C(=O)Nn2c(CC(C)C)nc3ccccc3c2=O)cc(OC)c1OC, CCN(CC)c1ccc(NC(=O)C2CCC(CNc3c(N4CCCC4)c(=O)c3=O)CC2)c(C)c1 (configuration not stated), COc1cccc(NC(C)=[N+](C)CCNS(=O)(=O)c2ccc(Cl)cc2)c1, O=C(Nc1ccc2sc3ccccc3c(=O)c2c1)c1ccccc1Cl, Cn1c(CCNS(=O)(=O)c2ccc(F)cc2)nnc1SCc1cccnc1, O=C(NC1CCN(S(=O)(=O)c2ccc(F)cc2)CC1)c1ccccc1, Cc1ccc(CCN2CC(C(=O)NCCc3ccccc3)CC2=O)cc1 (configuration not stated), COC(=O)C1CCN(C(=O)NC2CC(=O)N(c3ccc4c(c3)OCCO4)C2)CC1 (configuration not stated), COc1ccc(NC(=O)c2cc([N+](=O)[O-])ccc2NC(=O)CNC2CCCCC2C)c(OC)c1 (configuration not stated), CCN1C(=O)C(C(=O)NC(C)c2ccccc2)C2CC1(C)Oc1ccccc12 (configuration not stated), Cc1cc(NS(=O)(=O)c2ccc(NC(=O)C(C)Oc3cccc(C)c3C)cc2)nc(C)n1 (configuration not stated)

B-score, active:
O=C(NCCc1ccccn1)c1ccc(COc2ccccc2)o1 120, COc1ccc(C(=O)NC(=S)NNC(=O)c2c(-c3ccccc3)noc2C)cc1 133, Cc1ccc(-n2[nH]c(C)c(/C=N/N3C(=O)c4cccc5cccc(c45)C3=O)c2=O)cc1 131, Cc1cc(C)cc(C(=O)N(CCc2ccccc2)C2=CC3CCC(C2)N3C)c1 (configuration not stated) 75, OCCC1CN(Cc2ccccc2-c2ccco2)CCN1Cc1ccsc1 (configuration not stated) 44, CCOc1ccc(NS(=O)(=O)c2ccc(C(=O)NC3CCN(Cc4ccccc4)CC3)cc2)cc1 49, CCCCSc1[nH]c(=O)c(C(=O)OCC)cc1C#N 56, CCCC(=O)NC(C)C(c1cccs1)N1CCN(c2ccccc2)CC1 (configuration not stated) 87, Cc1nc(/N=C(\N)NC(=O)NC2CCCCC2)nc2ccccc12 90, OC(CNCCc1ccc(Cl)cc1Cl)COc1ccccc1 (configuration not stated) 44, CCCc1ccc(OCC(=O)NNC(=S)NC(=O)c2ccco2)cc1 66, CC1CCCCN1S(=O)(=O)c1ccc(C(=O)Nc2nnc(-c3cccs3)o2)cc1 (configuration not stated) 74, CCN1/C(=C\c2ccc3ccccc3[n+]2CC)Sc2cc(C)ccc21 425, CCNS(=O)(=O)c1ccc(NC(=O)Nc2cccc(OC)c2)cc1 54, Cc1onc(-c2ccccc2)c1C(=O)NNC(=S)NC(=O)c1ccc(F)cc1 185, CN1C(CC(=O)Nc2ccc(Br)cc2)c2ccccc2CC1(C)C (configuration not stated) 109, Oc1c(Cl)cc(Cl)c(Cl)c1Cc1c(O)c(Cl)cc(Cl)c1Cl 53, O=C(COc1cc(Cl)c(Cl)cc1Cl)NCCc1ccccn1 85, COc1ccc(CCN(C)CCN2C(=O)c3ccccc3C2=O)cc1OC 159, COC(=O)C(CC(=O)Nc1cc(C)ccc1C)Nc1ccccc1OC (configuration not stated) 69, O=C(c1c(F)cccc1F)N1CCN(c2ncc(Br)cn2)CC1 204, O=S(=O)(NCCc1csc(-c2ccccc2)n1)c1cccnc1 102, CC1CCCN(CCOCCOc2ccccc2-c2ccccc2)C1 (configuration not stated) 54
